PglD DTNB – PglD (C. jejuni) enzyme inhibition. purified PglD enzyme, DTNB colorimetric CoA detection. inhibition, % at 12.5 µM. AID 602405. 360,000 tested, 0.098% active; in the data active means inhibition above about 16%, passing the limit was not always enough; inconclusive means no clear call, values can overlap the other calls
Mot1-301 SUMO – blocks SUMOylation pathway, rescuing yeast Mot1-301 growth; S. cerevisiae Mot1-301 growth rescue, ATP luminescence, 38.5C; percent above DMSO median, 100 means doubled; growth rescue, % at 18.8 µM; 320,000 tested, 1% active; AID 2716;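 active means every valid replicate shows activation above 250% relative to neutral control wells; inactive means the rest, any valid replicate at or below 250%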;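 further: OY570 slx delta 5 strain wells were the positive control but not used for scaling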
rRNA inh HTS – inhibits bacterial ribosomal RNA function over humanized ribosomes; 350,000 tested, 1.6% active; E. coli WT GFP vs humanized-ribosome RFP mutants, fluorescence, 24 h; active compounds read low; DMSO median 0, no signal -100; AID 720706; GFP signal change (wild-type ribosome), % (no concentration beside the values);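 active means significant combined selectivity score with lowered wild-type GFP, culture density cut under 30%, mutant RFP and density less affected; inactive means any of these conditions unmet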
Cneo AK release – causes C. neoformans cell lysis; AID 651654; 360,000 tested, 0.2% active; adenylate kinase release luminescence, 4 h; normalised: neutral wells 0, clomiphene wells 100; lysis activity, % at 15 µM;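 active means mean lysis activity across replicates of at least 80%, whatever share of replicates individually reach that level; inactive means mean lysis activity below 80%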
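Test system: log-phase Cryptococcus neoformans yeast cells. Input: 5 × 10^6 yeast cells/mL. Medium: fresh YPD growth medium. Doses: single dose. Incubation: static 4 h at 37 °C with compound, 1 h detection. Measured by: luminescent adenylate kinase detection reagent. Read-out: signal increase indicating cell lysis. Benchmarks: Clomiphene.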
Yeast superoxide – caloric restriction mimetics inhibiting age-related superoxide in yeast. S. cerevisiae aged cells, superoxide DHE fluorescence; active compounds read low. superoxide response (% of plate mean), % at 10 µM. 330,000 tested, 0.18% active. AID 2690;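 active means superoxide response under a set limit, about three screen SD below normal, cut at about 65% in these data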;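 further: yeast aged for seven days with compound at 30 °C before DHE staining; 100% = average MFI of all compound-treated wells on the plate with controls excluded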
AID977621 – growth inhibition of wild-type GFP E. coli, dose response, H69 mutant RFP, cherry-pick. shares compounds with rRNA inh HTS. E. coli wild-type GFP strain growth, fluorescence, 24 h. activity change, negative = inhibition at 50 µM. 1,900 tested, under 10 active. AID 977621;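 active means Wild-type ribosome reporter drop at least double the humanized mutant ribosome reporter drop, growth loss under a set limit; inconclusive means no clear call, values can overlap the other calls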;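 further: wild-type GFP and H69 mutant RFP strains grown together 50/50 in each well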
AID977628 – E. coli growth inhibition, wild-type GFP versus h24 humanized RFP strain, dose response, h24 mutant RFP vs wild-type GFP, cherry-pick; activity change, negative = inhibition at 50 µM; AID 977628; 1,900 tested, under 10 active; E. coli WT GFP strain growth, fluorescence, 24 h; shares compounds with rRNA inh HTS;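 active means compound lowering the normal-ribosome reporter at least twice as much as the humanized-ribosome reporter, growth loss under a set limit; inconclusive means no clear call, values can overlap the other calls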;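 further: wild-type GFP and h24 humanized RFP strains co-cultured 1 to 1 per well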
Active calls of the source: *; ? = inconclusive; / = no result shown. Hits are enriched below; roughly 2.2% of the tested compounds scored in any of these assays.

SMILES	PglD DTNB	Mot1-301 SUMO	rRNA inh HTS	Cneo AK release	Yeast superoxide	AID977621	AID977628
Cc1cc(NC(=O)CN2CCN(c3cccc(Cl)c3)CC2)no1	/	11.5	-15.4*	/	101.1	/	?
C[C@@H](NC(=O)C[C@@H]1C[C@@H]2c3cc(NC(=O)CC4CC4)ccc3O[C@@H]2[C@@H](CO)O1)c1ccccc1	2.0	/	2.7	-14.2	/	/	/
COc1ccc(C(=O)O)cc1S(=O)(=O)Nc1cc(Cl)ccc1N1CCOCC1	-2.7	/	2.2	-2.0	116.8	/	/
Cc1ccc(S(=O)(=O)Nc2ccc3c(c2)C(=O)N([C@@H](C)CO)C[C@@H](C)[C@H](CN(C)Cc2ccccc2)OCCCC[C@@H](C)O3)cc1	0.6	/	0.9	2.4	/	/	/
CC(=O)CSc1ccc(-c2nc3ccccc3[nH]2)cn1	-5.3	166.9	-23.7*	-2.9	98.0	2.76	-1.67
CSc1ccc(CN(C)CC(=O)NC(C)c2ccccc2)cc1 (stereo not given)	-6.0	15.8	-31.0*	1.7	92.0	-6.8	/
Cc1cccc(NC(=O)c2ccccn2)c1C	5.0	0.9	/	3.5	77.0	/	/
CC(C)c1cc(C(N)=O)c(NC(=O)C2CCC2)s1	/	0.5	-23.6*	/	97.4	?	/
O=[N+]([O-])c1ccc(O)c(CSc2nnnn2-c2ccccc2)c1	-4.2	-11.1	-26.2*	1.9	103.7	-27.7	-12.6
COc1ccc(-c2cc(C(=O)N3CC4(C)CC3CC(C)(C)C4)no2)cc1 (stereo not given)	-2.7	-1.0	/	-0.8	87.0	/	/
COc1cc(CCN(C(=O)c2cc3ccccc3[nH]2)C(c2ccccn2)c2nc3ccccc3[nH]2)cc(OC)c1 (stereo not given)	1.7	/	-26.0*	-2.5	/	-19.8	-10.8
CCNC(=O)Nc1ccc2c(c1)C(=O)N(C)[C@H]1CC[C@H](CC(=O)Nc3ccccc3F)O[C@@H]1CO2	1.1	/	-1.3	-4.5	/	/	/
C[C@@H]1CN([C@H](C)CO)C(=O)Cc2cc(N(C)C)ccc2O[C@H]1CN(C)C(=O)Nc1ccc(C(F)(F)F)cc1	-0.1	/	-1.1	-8.6	/	/	/
c1ccc(Cc2nc3ccccc3s2)cc1	0.5	/	-17.6*	0.7	/	/	-12.1
CC(C)(C)OC(=O)N[C@@H](Cc1ccccc1)C(=O)NCC1CCC(C(=O)N[C@@H](CC(=O)O)C(=O)O)CC1 (stereo not given in full)	-1.1	288.0	10.8	-7.4	126.5	/	/
CCOc1ccc(CCNC(=O)COC(=O)COc2ccc(C(=O)CC)cc2)cc1OCC	/	5.3	4.4	/	104.0	/	/
N#Cc1ccc(-c2ccc(C3[C@H]4CNC[C@@H]3N4S(=O)(=O)c3ccc(-c4ccccc4)cc3)cc2)cc1 (stereo not given in full)	/	/	-18.2*	/	/	-5.37	/
CNC[C@@H]1Oc2ccc(NC(=O)C3CC3)cc2CC(=O)N([C@H](C)CO)C[C@H]1C	0.1	/	3.9	-1.0	/	/	/
Fc1ccc(-c2nc3c(Cl)cc(C(F)(F)F)cn3c2Cc2ccsc2)cc1	/	/	-17.2*	/	/	-12.4	-6.75
COc1ccc(CNC(=O)NCCc2c[nH]c3ccccc23)cc1	13.0	-16.9	-4.7	-1.1	105.0	/	/
CC(C)(C)C1CCC(C(=O)OCC(=O)N2CCN(C(=O)c3ccco3)CC2)CC1 (stereo not given)	5.5	36.3	-21.8*	-0.8	109.0	-5.04	-5.56
C#CCN1C(=O)C(O)(c2c(C)[nH]c3ccccc23)c2ccccc21 (stereo not given)	-0.6	124.7	0.3	-0.4	81.5	/	/
O=C(COC(=O)CCSc1ccc(F)cc1)NCc1ccc(F)cc1	2.5	26.7	-17.3*	0.0	92.6	/	?
C=CCn1c(SCc2n[nH]c(=S)n2-c2ccccc2)nnc1-c1ccccc1	4.0	-7.6	-21.5*	-2.2	87.7	/	?
CC(C)(C)C1CCC2(CC1)SCC(=O)N2c1ccccc1 (stereo not given)	0.5	50.7	3.9	28.7	102.5	/	/
SMILES	PglD DTNB	Mot1-301 SUMO	rRNA inh HTS	Cneo AK release	Yeast superoxide	AID977621	AID977628
Cc1ccc(S(=O)(=O)N2CCCOC2CNC(=O)C(=O)NCCN2CCOCC2)cc1 (stereo not given)	-0.2	0.5	/	1.8	105.2	/	/
CC[n+]1c(C)cc2c(sc3ccccc32)c1C	/	/	-22.1*	/	/	-8.38	-10.4
C[C@@H]1CCCCO[C@H](CN(C)C(=O)C2CCCCC2)[C@@H](C)CN([C@@H](C)CO)C(=O)c2cc(NS(C)(=O)=O)ccc2O1	0.2	/	-1.1	-1.2	/	/	/
Nc1ccccc1C#CC(=O)c1ccccc1	-0.9	131.0	-22.9*	-0.6	131.7	/	?
O=C(c1ccncc1)N1CCc2ccccc2C1	2.4	1.2	2.4	0.1	120.4	/	/
COCC(=O)Nc1ccc2c(c1)[C@@H]1C[C@@H](CC(=O)NCc3ccc(OC)cc3)O[C@H](CO)[C@@H]1O2	5.4	/	2.1	4.0	/	/	/
O=C(Nc1ccccc1)N1CCCCN2[C@H](CO)[C@@H](c3ccc(C#Cc4ccccn4)cc3)[C@@H]2C1	/	/	0.8	/	/	/	/
COc1ccccc1C1CC(=O)Oc2cc(O)ccc21 (stereo not given)	1.6	/	-10.2	5.7	104.6	/	/
Cc1ccccc1NC(=O)COc1ccccc1C	2.3	217.3	-24.1	1.2	82.5	/	/
COc1cc(/C=C2\NC(=S)N(C)C2=O)ccc1OCc1ccccc1F	-0.6	16.8	11.2	2.7	126.8	/	/
Cc1ccc(S(=O)(=O)Nc2ccccc2CNc2cccc(C)n2)cc1	-5.0	-13.1	-16.5*	1.5	115.6	-15.4	?
C=C1c2cc3c(cc2NC(=S)N1Cc1ccccc1)OCO3	3.5	8.7	-27.0*	4.3	92.2	-7.9	-3.83
Cc1cccc(-c2ccc([C@@H]3[C@@H](CO)N4CCCCN(S(=O)(=O)c5ccccc5C)C[C@@H]34)cc2)c1	1.0	/	2.1	107.6*	/	-5.11	-2.24
O=C(Nc1ccccn1)c1ccc2c(c1)OCO2	-1.9	-28.4	-5.1	1.8	99.2	/	/
CCCC#Cc1ccc2c(c1)O[C@@H](CN(C)C(=O)c1cnccn1)[C@@H](C)CN([C@@H](C)CO)S2(=O)=O	-2.8	/	3.6	-3.3	/	/	/
COC(=O)c1ccccc1NC(=O)NC1CCCC1	/	-14.7	19.8	/	102.3	/	/
CCCNC(=O)C[C@H]1CC[C@@H]2[C@H](COc3ccc(NC(=O)C4CCOCC4)cc3C(=O)N2C)O1	1.6	/	2.6	0.1	/	/	/
COc1ccccc1NC(=O)C1=C(C)NC(=O)NC1c1ccccc1[N+](=O)[O-] (stereo not given)	/	-2.2	/	/	117.5	/	/

Screening results as filed in PubChem BioAssay.
